Assay results collected from several papers.
Target: BMP-2-inducible protein kinase (BMP2K, Homo sapiens, UniProt Q9NSY1)

| Compound | test | conditions | measurement | value |
| --- | --- | --- | --- | --- |
| Cc1ccc(C(=O)NCc2ccsc2)cc1C#Cc1cn(C(C)C)c2ncnc(N)c12 | enzyme activity, inhibitor | 1 µM | activity vs control | 128% |
| CN(CCCC(F)(F)F)c1nccc(-c2cnn3ncccc23)n1 | binding | 1 µM | remaining binding | 100% |
| NS(=O)(=O)c1ccc(CNc2ccnc(Nc3cccc(CN4CCOCC4)c3)n2)cc1 | enzyme activity, inhibitor, radiometric | 1 µM | remaining activity | 51% |
| Cc1ccc(C(=O)Nc2ccc(CN3CCN(C)CC3)c(C(F)(F)F)c2)cc1C#Cc1cnc2cccnn12 | enzyme activity, inhibitor | 23.5 nM | remaining activity | 95% |
| Cn1c2c(Cl)c(Cl)ccc2c2cc[nH]c(=O)c21 | thermal stability, DSF | 10 µM | ΔTm | > 8 °C |
| Nc1ncnc2occ(-c3ccc(NC(=O)Nc4cc(C(F)(F)F)ccc4F)cc3)c12 | cell-free assay, inhibitor | 20 µM | remaining signal | 59% |
| CN1CCc2cc(Nc3ncc(C4CC4)c(NCCCNC(=O)C4CCC4)n3)ccc2C1 | enzyme activity, inhibitor, radiometric | 1 µM | remaining activity | 3% |
| Cn1nc(C(=O)NCc2ccc(C(=O)O)cc2)cc1-c1ccc2[nH]ccc2c1 | cell-free assay, competition with immobilised ligand | 0.1 µM | remaining binding | 82% |
| Cc1nn(CC(F)(F)F)cc1Nc1ncc(C2CC2)c(NCc2ccc(S(N)(=O)=O)cc2)n1 | enzyme activity, inhibitor, radiometric | 1 µM | remaining activity | 94% |
| N#CC1(c2ccccn2)CCN(Cc2cc(C(=O)N3CCCC3)c(=O)n3ccccc23)CC1 | cell-free assay, competition with immobilised ligand | 1 µM | remaining binding | 92% |
